From ChEMBL document CHEMBL1765056, “Cytotoxic oleanane-type saponins from Albizia inundata” (J Nat Prod, 2011)
The source made the active and inactive calls. No cut-off for these calls is given here.

Experiments:
Assay type in all cases: functional, cell-based
[1] = system: B16-F10; experiment: Cytotoxicity against mouse B16F10 cells harboring BRAF […] mutation assessed as cell viability by MTS assay
Outline: (§1)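 Pure compounds tested at five concentrations from 50 nM to 20 uM. Readout is MTS viability, with IC50 derived per cell line. JMAR and MDA1986 are head and neck squamous carcinoma lines. B16F10 is a murine melanoma line and SKMEL28 a human melanoma line, both BRAF V600E; SKMEL28 also carries a PTEN mutation.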

[2] = Cytotoxicity against human JMAR cells assessed as cell viability by MTS assay; outline: as §1
[3] = system: SK-MEL-28; experiment: Cytotoxicity against human SK-MEL-28 cells harboring BRAF […]/PTEN mutation assessed as cell viability by MTS assay; outline: as §1
[4] = Cytotoxicity against human MDA1986 cells assessed as cell viability by MTS assay; outline: as §1
[5] = system: SK-MEL-28; experiment: Cytotoxicity against human SK-MEL-28 cells harboring BRAF […]/PTEN mutation assessed as membrane disintegration by phase contrast microscopy
Outline: (§2)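 Cells treated with increasing concentrations of saponins, then examined by phase-contrast microscopy for membrane disintegration.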

[6] = system: B16-F10; experiment: Cytotoxicity against mouse B16F10 cells harboring BRAF […] mutation assessed as membrane disintegration by phase contrast microscopy; outline: as §2
[7] = system: JMAR; experiment: Cytotoxicity against human JMAR cells assessed as membrane disintegration by phase contrast microscopy; outline: as §2
[8] = species: Homo sapiens; experiment: Cytotoxicity against human MDA1986 cells assessed as membrane disintegration by phase contrast microscopy; outline: as §2

| SMILES | IC50 [1] [µM] | IC50 [2] [µM] | IC50 [3] [µM] | IC50 [4] [µM] | Activity [5] | Activity [6] | Activity [7] | Activity [8] |
| --- | --- | --- | --- | --- | --- | --- | --- | --- |
| CC1(C)CC[C@]2(C(=O)O)[C@H](O)C[C@]3(C)C(=CC[C@@H]4[C@@]5(C)CC[C@H](O[C@@H]6O[C@H](CO[C@@H]7OC[C@H](O)[C@H](O)[C@H]7O[C@@H]7OC[C@H](O)[C@H](O)[C@H]7O)[C@@H](O)[C@H](O)[C@H]6O[C@@H]6O[C@H](CO)[C@@H](O)[C@H](O)[C@H]6O)C(C)(C)[C@@H]5CC[C@]43C)[C@@H]2C1 | > 20 | > 20 | > 20 | > 20 | – | – | – | – |
| CC(=O)N[C@H]1[C@H](O[C@H]2CC[C@]3(C)[C@H]4CC=C5[C@@H]6CC(C)(C)[C@@H]7C[C@]6(C(=O)O7)[C@H](O)C[C@@]5(C)[C@]4(C)CC[C@H]3C2(C)C)O[C@H](CO[C@@H]2OC[C@H](O)[C@H](O)[C@H]2O[C@@H]2OC[C@H](O)[C@H](O)[C@H]2O)[C@@H](O)[C@@H]1O | > 20 | > 20 | > 20 | > 20 | – | – | – | – |
| CC1(C)CC[C@]2(C(=O)O)CC[C@]3(C)C(=CC[C@@H]4[C@@]5(C)CC[C@H](O[C@@H]6O[C@H](CO)[C@@H](O)[C@H](O)[C@H]6O[C@@H]6O[C@H](CO)[C@@H](O)[C@H](O)[C@H]6O)C(C)(C)[C@@H]5CC[C@]43C)[C@@H]2C1 [ACUTOSIDE A] | > 20 | > 20 | > 20 | > 20 | – | – | – | – |
| CC1(C)CC[C@]2(C(=O)O)[C@H](O)C[C@]3(C)C(=CC[C@@H]4[C@@]5(C)CC[C@H](O[C@@H]6O[C@H](CO[C@@H]7OC[C@H](O)[C@H](O)[C@H]7O[C@@H]7OC[C@@H](O)[C@H](O)[C@H]7O)[C@@H](O)[C@H](O)[C@H]6O[C@@H]6O[C@H](CO)[C@@H](O)[C@H](O)[C@H]6O)C(C)(C)[C@@H]5CC[C@]43C)[C@@H]2C1 | > 20 | > 20 | > 20 | > 20 | – | – | – | – |
| CC(=O)N[C@H]1[C@H](O[C@H]2CC[C@]3(C)[C@H]4CC=C5[C@@H]6CC(C)(C)[C@@H]7C[C@]6(C(=O)O7)[C@H](O)C[C@@]5(C)[C@]4(C)CC[C@H]3C2(C)C)O[C@H](CO[C@@H]2OC[C@H](O)[C@H](O)[C@H]2O[C@@H]2OC[C@@H](O)[C@H](O)[C@H]2O)[C@@H](O)[C@@H]1O [PROSAPOGENIN 4] | > 20 | > 20 | > 20 | > 20 | – | – | – | – |
| CC(=O)N[C@H]1[C@H](O[C@H]2CC[C@]3(C)[C@H]4CC=C5[C@@H]6CC(C)(C)CC[C@]6(C(=O)O)[C@H](O)C[C@@]5(C)[C@]4(C)CC[C@H]3C2(C)C)O[C@H](CO[C@@H]2OC[C@H](O)[C@H](O)[C@H]2O)[C@@H](O)[C@@H]1O | 5.1 | 2.8 | 9.2 | 1.8 | inactive | inactive | inactive | inactive |
| CC(=O)N[C@H]1[C@H](O[C@H]2CC[C@]3(C)[C@H]4CC=C5[C@@H]6CC(C)(C)CC[C@]6(C(=O)O)CC[C@@]5(C)[C@]4(C)CC[C@H]3C2(C)C)O[C@H](CO[C@@H]2OC[C@H](O)[C@H](O)[C@H]2O)[C@@H](O)[C@@H]1O | 4.7 | 8.7 | 12.4 | 7.3 | inactive | inactive | inactive | inactive |
| CC1(C)CC[C@]2(C(=O)O)CC[C@]3(C)C(=CC[C@@H]4[C@@]5(C)CC[C@H](O[C@@H]6O[C@H](CO[C@@H]7OC[C@H](O)[C@H](O)[C@H]7O[C@@H]7OC[C@@H](O)[C@H](O)[C@H]7O)[C@@H](O)[C@H](O)[C@H]6O)C(C)(C)[C@@H]5CC[C@]43C)[C@@H]2C1 [PITHEDULOSIDE C] | 6.9 | 10.1 | 8.6 | 9 | inactive | inactive | inactive | inactive |
| CC1(C)CC[C@]2(C(=O)O)CC[C@]3(C)C(=CC[C@@H]4[C@@]5(C)CC[C@H](O[C@@H]6O[C@H](CO[C@@H]7OC[C@H](O)[C@H](O)[C@H]7O[C@@H]7OC[C@H](O)[C@H](O)[C@H]7O)[C@@H](O)[C@H](O)[C@H]6O)C(C)(C)[C@@H]5CC[C@]43C)[C@@H]2C1 | 6.3 | 11.5 | 8.1 | 8.2 | inactive | inactive | inactive | inactive |
